The record followed here is ChEMBL document CHEMBL5154824, “Design and synthesis of multifunctional microtubule targeting agents endowed with dual pro-apoptotic and anti-autophagic efficacy” (Eur J Med Chem, 2022).

Activity calls are given as the source filed them. The calls are words filed in the database; no cut-off is given here.

As a reminder, the IC50 is the concentration that inhibits the measured activity by half.

The test system of data set [1] is HeLa. Put plainly: Induction of morphological changes in human HeLa cells assessed as golgi complex fragmentation at 10 uM incubated for 3 hrs by phalloidin staining based laser scanning confocal microscopic analysis. The format is functional, cell-based. In short, it runs like this:
(§1)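 HeLa cells in growth medium were treated at 1 or 10 μM, with BafA1 300 nM as reference, for 3 h. Cells were fixed in 4% PFA, stained with anti-GM130 for the Golgi and AF647-phalloidin for actin, and imaged by laser scanning confocal microscopy.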

The subject of the next data set is TR146. Put plainly: Induction of apoptosis in human TR146 cells assessed as increase in apoptotic cells at 0.5 uM after 48 hrs by Annexin V-FITC/PI staining based flow cytometry method. It counts as functional, cell-based. In short, it runs like this:
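Ca9.22 or TR146 cells were seeded at 30×10^4 cells/mL and treated with 500 nM compound or 1% EtOH (v/v) vehicle for 48 h. Annexin V/PI staining was read by flow cytometry, gating 10,000 cells on vehicle-treated cells. Data are mean ± SEM (n = 3).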
In general terms: Flow cytometry measures light scatter and fluorescence of single cells or particles in a stream.

A short description of data set [2]: Cytotoxicity against human TR146 cells assessed as reduction in cell viability measured after 48 hrs by alamar blue viability assay. It counts as functional, cell-based. Conditions: TR146, 48 h. In short, it runs like this: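 Oral squamous carcinoma cells were exposed for 48 h to at least 8 increasing concentrations. Viability was read by AlamarBlue. IC50 is the concentration that halves viability, taken as the mean ± SD of at least three independent experiments.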

Another data set relates to KYSE-520 cell line. Kind of data set: Induction of apoptosis in human KYSE520 cells assessed as increase in apoptotic cells at 3 to 10 uM after 72 hrs by Annexin V-FITC/PI staining based flow cytometry method. The format is functional, cell-based. The following applies: dose 3-10 µM. In short, it runs like this:
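KYSE-520 cells were treated at 3 and 10 μM for 72 h, then analysed by flow cytometry after Annexin V/PI dual staining.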

Data set [3] addresses Nuclear factor NF-kappa-B complex (Homo sapiens) (UniProt Q00653+P19838+Q04206). Kind of data set: Inhibition of NF-kappaB phosphorylation in human HL-60 cells at 10 uM measured after 2 hrs by Immunoblotting analysis. The format is cell-based. In short, it runs like this:
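HL-60 cells were treated at 10 μM or with DMSO vehicle for 2 h. Phospho-NF-κB and phospho-Erk1/2 were immunoblotted and quantified by densitometry relative to β-tubulin. Data are mean ± SD (n = 2), analysed by one-way ANOVA.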
In general terms: In western blotting, separated proteins are transferred to a membrane and probed.

The nature of data set [4]: Cytotoxicity against human SKGT4 cells assessed as inhibition of cell growth measured after 72 hrs by MTT assay. The following applies: SKGT4, 72 h. The format is functional, cell-based. In short, it runs like this: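 Oesophageal adenocarcinoma lines were exposed to at least 8 increasing concentrations for 72 h. Viability was measured by MTT. IC50 is the mean ± SD of at least three independent experiments.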
In general terms: Tetrazolium dyes change colour on reduction, which living cells bring about.

Data set [5] deals with SCC-4. Kind of data set: Induction of autophagy in human SCC-4 cells assessed as increase in UlK1 phosphorylation at 10 uM in measured after 24 hrs by Immunoblotting analysis. The format is functional, cell-based. In short, it runs like this: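 SCC4 cells under basal conditions were treated at 10 μM for 24 h. Autophagy-related proteins were immunoblotted, and densitometry was expressed as a ratio normalised to vehicle control.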

The nature of data set [6]: Mutagenicity in Salmonella typhimurium TA100 in absence of rat liver S9 fraction at 0.3 to 60 uM by AMES test. The format is toxicity. Conditions: salmonella enterica subsp. enterica serovar typhimurium, s9, 60 µM; dose 0.3-60 µM.
Data set [7] is described as follows: Ratio of IC50 for cytotoxicity against human […] assessed as inhibition of cell growth measured after 48 hrs to IC50 for cytotoxicity against human A2780 cells assessed as inhibition of cell growth measured after 48 hrs. It counts as functional. In short, it runs like this: (§2)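 MTT assay: cells exposed to increasing compound concentrations for 48 h. Lines were A2780 and its P-gp-overexpressing A2780AD counterpart, and HeLa and HeLa β3 (tubulin β3-overexpressing). IC50 is the mean ± SD of three independent experiments. R/S is the IC50 in the resistant line divided by that in the parental line.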

The subject of data set [8] is HeLa. Kind of data set: Induction of morphological changes in human HeLa cells assessed as increase in actin stress fibres at 10 uM incubated for 3 hrs by phalloidin staining based laser scanning confocal microscopic analysis. It counts as functional, cell-based. In short, it runs like this:
as §1

A short description of data set [9]: Ratio of IC50 for cytotoxicity against human HeLa cells overexpressing tubulin beta3 assessed as inhibition of cell growth measured after 48 hrs to IC50 for cytotoxicity against human HeLa cells assessed as inhibition of cell growth measured after 48 hrs. The format is functional. In short, it runs like this: as §2
In data set [10] the test system is SCC-4. Put plainly: Induction of autophagy in human SCC-4 cells assessed as increase in LC3-II to LC3-I ratio at 10 uM incubated for 30 mins in presence of EBSS followed by compound addition and measured after 3 hrs by Western blot analysis. The format is functional, cell-based. In short, it runs like this: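 SCC4 cells were pre-incubated with or without EBSS for 30 min, then given 10 μM compound, with 10 μM chloroquine as reference, for 3 h. LC3-I/II was assessed by Western blot with GAPDH loading control. The LC3-II/LC3-I ratio came from densitometry, as mean ± SEM of four experiments, with an unpaired one-tailed t-test.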

The next data set concerns Emu-TCL1. Put plainly: Induction of apoptosis in mouse Emu-TCL1 cells model of CLL assessed as mitochondrial membrane depolarization at 10 uM after 48 hrs by TMRM dye based flow cytometric analysis. The format is functional, cell-based. In short, it runs like this: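 Splenocytes from Eμ-TCL1 leukaemic mice were treated with 10 μM or DMSO vehicle for 48 h, then TMRM-loaded. Flow cytometry gave the percentage of TMRM-low cells as mean ± SD (n = 3).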

In data set [11] the test system is HeLa. Kind of data set: Cytotoxicity against human HeLa cells overexpressing tubulin beta3 assessed as inhibition of cell growth measured after 48 hrs by MTT assay. The format is functional, cell-based. In short, it runs like this: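 MTT assay. Cells were exposed for 48 h to increasing concentrations of compound. Ovarian A2780 was paired with its P-gp-overexpressing A2780AD counterpart, and HeLa with HeLa β3, which overexpresses the tubulin β3 isotype. IC50 is the mean ± SD of three independent experiments.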

Data set [12] deals with HeLa. Kind of data set: Induction of cell morphological changes in human HeLa cells at 10 uM measured after 3 hrs by LysoTracker Red staining based microscopic analysis. The format is functional. In short, it runs like this: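 Living HeLa cells were treated at 10 μM, or with BafA1 at 300 nM, for 3 h, then incubated with 75 nM LysoTracker red. Cells were imaged by spinning disc microscopy at 37 °C, 5% CO2.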

Data set [13] relates to HeLa. Kind of data set: Induction of autophagy in human HeLa cells assessed as increase in number of autophagosomes formation at 10 uM measured after 3 hrs by immunofluorescence based laser scanning confocal microscopic analysis. The format is functional, cell-based. In short, it runs like this:
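HeLa cells in growth medium were treated at 1 or 10 μM, with BafA1 300 nM as reference, for 3 h. Cells were fixed in ice-cold methanol, immunostained for LC3 (autophagosomes) and LAMP1, and imaged by laser scanning confocal microscopy.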

Data set [14] in a line: Metabolic stability in human liver microsomes assessed as apparent decay constant by HPLC analysis. The format is ADME, Microsome. In short, it runs like this:
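Compound incubated with human liver microsomes plus an NADPH-generating system. Log % of compound recovered (100% at 0 min) was plotted against incubation time and fitted to a monoexponential decay. Controls were boiled microsomes, or microsomes without NADPH-GS, at 37 °C for 60 min.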

Data set [15] deals with HeLa. Kind of data set: Induction of morphological changes in human HeLa cells assessed as cell rounding at 10 uM incubated for 3 hrs by phalloidin staining based laser scanning confocal microscopic analysis. It counts as functional. In short, it runs like this:
as §1

Data set [16] deals with HeLa. Kind of data set: Induction of morphological changes in human HeLa cells assessed as effect on actin cytoskeleton at 10 uM incubated for 3 hrs by phalloidin staining based laser scanning confocal microscopic analysis. It counts as functional, cell-based. In short, it runs like this: as §1
In data set [17] the test system is HeLa. Kind of data set: Induction of morphological changes in human HeLa cells assessed as golgi complex fragmentation at 1 uM incubated for 3 hrs by phalloidin staining based laser scanning confocal microscopic analysis. It counts as functional, cell-based. In short, it runs like this: as §1

Chain of Nuclear factor NF-kappa-B complex (Homo sapiens) (P19838 whole entry, looked up): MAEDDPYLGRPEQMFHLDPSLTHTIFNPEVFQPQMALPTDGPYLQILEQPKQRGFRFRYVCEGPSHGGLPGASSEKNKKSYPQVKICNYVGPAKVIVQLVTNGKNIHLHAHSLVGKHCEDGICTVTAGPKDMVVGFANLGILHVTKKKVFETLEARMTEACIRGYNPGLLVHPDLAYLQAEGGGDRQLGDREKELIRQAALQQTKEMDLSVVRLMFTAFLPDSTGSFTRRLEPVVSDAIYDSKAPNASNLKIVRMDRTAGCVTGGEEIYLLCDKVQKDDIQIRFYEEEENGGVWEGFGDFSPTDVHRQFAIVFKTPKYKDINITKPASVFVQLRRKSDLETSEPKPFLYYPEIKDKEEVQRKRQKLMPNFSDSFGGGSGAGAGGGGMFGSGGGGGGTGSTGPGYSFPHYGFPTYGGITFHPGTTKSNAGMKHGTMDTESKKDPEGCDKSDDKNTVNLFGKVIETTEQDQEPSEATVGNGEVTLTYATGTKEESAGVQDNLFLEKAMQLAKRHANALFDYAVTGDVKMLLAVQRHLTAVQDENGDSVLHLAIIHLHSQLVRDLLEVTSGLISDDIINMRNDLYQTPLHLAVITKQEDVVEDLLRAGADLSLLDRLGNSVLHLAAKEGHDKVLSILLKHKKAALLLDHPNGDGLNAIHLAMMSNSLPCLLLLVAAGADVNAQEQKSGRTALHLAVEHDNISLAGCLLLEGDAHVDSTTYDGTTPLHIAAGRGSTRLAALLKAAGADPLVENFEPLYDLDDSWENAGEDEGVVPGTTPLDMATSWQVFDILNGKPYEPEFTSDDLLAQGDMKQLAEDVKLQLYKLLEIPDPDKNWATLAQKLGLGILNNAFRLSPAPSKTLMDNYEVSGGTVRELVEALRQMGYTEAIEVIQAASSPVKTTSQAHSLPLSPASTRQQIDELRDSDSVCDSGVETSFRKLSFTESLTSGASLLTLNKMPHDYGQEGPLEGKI
Chain of Nuclear factor NF-kappa-B complex (Homo sapiens) (Q00653 whole entry, looked up): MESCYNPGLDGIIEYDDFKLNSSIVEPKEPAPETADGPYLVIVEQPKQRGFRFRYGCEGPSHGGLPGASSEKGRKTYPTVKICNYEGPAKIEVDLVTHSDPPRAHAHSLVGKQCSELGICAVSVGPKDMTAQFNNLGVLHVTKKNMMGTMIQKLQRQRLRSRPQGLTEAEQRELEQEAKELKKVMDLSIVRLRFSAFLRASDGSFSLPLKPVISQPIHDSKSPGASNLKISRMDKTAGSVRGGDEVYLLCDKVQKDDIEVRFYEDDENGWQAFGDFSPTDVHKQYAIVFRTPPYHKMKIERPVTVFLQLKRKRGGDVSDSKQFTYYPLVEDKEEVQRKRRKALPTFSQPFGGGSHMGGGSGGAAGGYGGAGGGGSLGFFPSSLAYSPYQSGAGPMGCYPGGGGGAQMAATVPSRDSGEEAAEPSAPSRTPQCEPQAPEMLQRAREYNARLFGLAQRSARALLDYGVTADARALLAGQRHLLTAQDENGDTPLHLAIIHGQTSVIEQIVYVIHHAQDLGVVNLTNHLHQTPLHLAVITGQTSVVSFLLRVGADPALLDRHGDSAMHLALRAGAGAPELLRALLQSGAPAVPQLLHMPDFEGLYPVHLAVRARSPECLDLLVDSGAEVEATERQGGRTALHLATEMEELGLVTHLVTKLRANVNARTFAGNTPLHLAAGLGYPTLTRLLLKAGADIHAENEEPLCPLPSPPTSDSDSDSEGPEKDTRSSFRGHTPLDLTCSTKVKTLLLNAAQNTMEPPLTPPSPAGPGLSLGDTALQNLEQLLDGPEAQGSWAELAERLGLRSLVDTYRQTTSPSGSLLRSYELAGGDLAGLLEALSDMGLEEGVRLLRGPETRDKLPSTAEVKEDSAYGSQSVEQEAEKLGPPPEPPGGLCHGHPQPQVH
Chain of Nuclear factor NF-kappa-B complex (Homo sapiens) (Q04206 whole entry, looked up): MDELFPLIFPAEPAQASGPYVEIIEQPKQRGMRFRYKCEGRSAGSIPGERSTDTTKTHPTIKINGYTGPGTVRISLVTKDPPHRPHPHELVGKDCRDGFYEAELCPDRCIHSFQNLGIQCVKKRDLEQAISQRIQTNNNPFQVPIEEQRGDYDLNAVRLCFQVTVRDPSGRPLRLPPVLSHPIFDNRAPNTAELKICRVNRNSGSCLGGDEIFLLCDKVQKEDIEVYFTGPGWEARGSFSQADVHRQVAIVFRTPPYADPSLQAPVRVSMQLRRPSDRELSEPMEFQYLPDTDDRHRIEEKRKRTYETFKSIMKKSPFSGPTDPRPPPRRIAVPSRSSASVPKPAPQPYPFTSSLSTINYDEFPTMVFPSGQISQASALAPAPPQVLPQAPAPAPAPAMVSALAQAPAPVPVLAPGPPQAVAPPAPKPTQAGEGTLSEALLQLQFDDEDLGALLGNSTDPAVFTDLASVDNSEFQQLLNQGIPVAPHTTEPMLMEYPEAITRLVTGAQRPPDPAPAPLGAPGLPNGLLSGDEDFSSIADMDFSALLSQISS

Turning to `CN1CCN(C(=O)OC2=C(c3cccc4ncccc34)Oc3cc4ccccc4cc3-n3cccc32)CC1`, the outcome in the data set with HeLa [1], in the data set on TR146, in the data set with KYSE-520 cell line, in the data set with SCC-4 [5], in the data set on HeLa [8] and in the data set on SCC-4 [10] was Active. Further, the result with Emu-TCL1, in the data set with HeLa [12] and in the data set with HeLa [13] was Active. Also, the IC50 in [2] came to 0.88 µM; in [4], 0.55 µM; with HeLa [11], 0.331 µM. Further, in data set [3], the inhibition entry was “Active”. Further, the Activity entry in data set [6] is on record as “Non-Toxic”. Besides, the “Ratio IC50” value in [7] is listed as 0.67; in data set [9], 0.71. The k el in data set [14] is 0.000367 s⁻¹.

Turning to `O=C(OC1=C(c2cccc3ncccc23)Oc2cc3ccccc3cc2-n2cccc21)C1CCNCC1`, the result with HeLa [1], with KYSE-520 cell line, in the data set on SCC-4 [5], with SCC-4 [10], in the data set on Emu-TCL1 and in the data set with HeLa [12] was Active. The outcome in the data set with HeLa [15], with HeLa [16] and with HeLa [17] was Active. Also, in [2], the IC50 came to 4.5 µM. In addition, in data set [3], the inhibition entry was “Active”. Further, the Activity result in data set [6] is “Non-Toxic”. For the same compound, the k el in data set [14] is 0.000127 s⁻¹.
